One data set has as its system parasites. The note with it: cited from earlier work.
The subject of data set [1] is L. braziliensis. The settings on record: 10 μg/ml TBO; cited from earlier work.
The subject of data set [2] is J774A.1 macrophages cell line. Briefly: Cytotoxicity. Format: cell-based, mice.
Another data set deals with L. major promastigotes. The data set is described as follows: Promastigote growth inhibition. Format: cell-based, Leishmania major. The procedure, abridged:
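Stationary-phase (5 d) L. major MRHO/IR/75/ER promastigotes (1×10^6) were grown at 26 °C in RPMI-1640 with 10% heat-inactivated FCS, pH 7.4. They received TBO (7.8–500 μg/ml) plus 630 nm LED irradiation. MTT at 570 nm was read at 2, 24 and 48 h, as % of untreated OD. IC50 came from dose-response curves, triplicates. SI = macrophage CC50/promastigote IC50.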

In another data set the test system is L. major. The note with it: cited from earlier work.
In data set [3] the test system is L. braziliensis. The settings on record: in-vitro; cited from earlier work.

Where two headings read alike, the source gives them in different places.

For the compound `CN(C)c1ccc2nc3ccc(=[N+](C)C)cc-3sc2c1` [MB, methylene blue], the “decrease of parasites viability” value is given as “more than 70%” in the data set on parasites (PDT) and “up to 50%” in the data set on parasites (in the dark, higher concentration of MB).
Consider `Cc1cc2nc3ccc(N(C)C)cc3[s+]c2cc1N.[Cl-]` [TBO, Toluidine Blue O], for which the parasite viability result in the data set with L. braziliensis [1] is listed as “significantly reduced”. Moreover, in data set [2], the “toxicity to macrophages compared to glucantime (positive control)” value was “less toxicity”. For the same compound, the “cytotoxicity to J774.A1 macrophages” value in data set [2] (dark group) was “no cytotoxic”. Further, the decrease in viability entry with L. major promastigotes (PDT, three highest concentrations, after 24 h) was “more than 70%”. In the data set on L. major promastigotes (dark group (no PDT), highest concentrations), the toxicity to parasites result is reported as “intermediate toxicity”.
In the case of Aluminum phthalocyanine, in the data set on L. major (10.0μM concentration and 10 J/cm^2 irradiation), the phototoxicity entry is “phototoxic”.
For the compound aluminum phthalocyanine tetra sulfonate, the “elimination of parasites by PDT” value in the data set on L. braziliensis [3] and with L. major (in-vitro) was “effectively eliminated” each time.

Values taken from article PMC8819215 (Iranian Journal of Public Health, 2021).
